Results published in ChEMBL document CHEMBL5230168, “Design, synthesis, and biological evaluation of new arjunolic acid derivatives as anticancer agents” (RSC Med Chem, 2023).

Experiments:
[1] = Toxicity in Balb/c mouse assessed as transient observation of sole sign at 0.01 to 10 mg/kg, ip measured upto 24 hrs by Irwin test; type: organism-based; conditions: in vivo, dose 0.01-10 mg/kg
Method in brief: (§1)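 Irwin primary observation in female Balb/c mice aged 7–8 weeks, 3 per group. Single i.p. doses of 0.01, 0.1, 1, 5, 10, 50 and 100 mg kg−1 in 0.2% HPMC in saline; vehicle controls observed in parallel, non-blind. Standardized grid including rectal temperature and pupil diameter scored at 15, 30, 60, 120 and 180 min and 24 h, with continuous watch over 0–15 min.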

PANC-1 [2] = experiment: Synergistic cytotoxicity against human PANC-1 cells assessed as combination index at 1.88 uM incubated for 72 hrs in the presence of 94 uM gemcitabine by MTT assay; type: functional
PANC-1 [3] = experiment: Induction of apoptosis in human PANC-1 cells assessed as viable cells at […] incubated for 24 hrs by Annexin V-FITC/PI staining based flow cytometric analysis (reference value: 89.8%); type: functional; conditions: read-out: Activity
Method in brief: (§2)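 PANC-1 seeded at 2 × 10^5 cells/well, grown 24 h, then treated 24 h. PI added just before flow cytometry. Quadrant percentages given as mean ± SD of three experiments. Untreated control.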

PANC-1 [4] = experiment: Induction of apoptosis in human PANC-1 cells assessed as necrotic cells at 0.94 uM incubated for 24 hrs by Annexin V-FITC/PI staining based flow cytometric analysis (reference value: 3.9%); type: functional; method in brief: as §2
[5] = Toxicity in Balb/c mouse assessed as decrease of respiration at 50 to 100 mg/kg, ip measured upto 24 hrs by Irwin test; type: organism-based; conditions: in vivo, dose 50-100 mg/kg; method in brief: as §1
[6] = Toxicity in Balb/c mouse assessed as decrease in activity at 50 to 100 mg/kg, ip measured upto 24 hrs by Irwin test; type: organism-based; conditions: in vivo, dose 50-100 mg/kg; method in brief: as §1
[7] = Toxicity in Balb/c mouse assessed as ptosis at 50 to 100 mg/kg, ip measured upto 24 hrs by Irwin test; type: organism-based; conditions: in vivo, dose 50-100 mg/kg; method in brief: as §1
PANC-1 [8] = experiment: Induction of apoptosis in human PANC-1 cells assessed as early apoptotic cells at 0.94 uM incubated for 24 hrs by Annexin V-FITC/PI staining based flow cytometric analysis (reference value: 5.2%); type: functional; method in brief: as §2
PANC-1 [9] = experiment: Induction of apoptosis in human PANC-1 cells assessed as early apoptotic cells at […] incubated for 24 hrs by Annexin V-FITC/PI staining based flow cytometric analysis (reference value: 5.2%); type: functional; method in brief: as §2
[10] = Toxicity in Balb/c mouse assessed as hypothermia at 50 to 100 mg/kg, ip measured upto 24 hrs by Irwin test; type: organism-based; conditions: in vivo, dose 50-100 mg/kg; method in brief: as §1
[11] = Toxicity in Balb/c mouse assessed as decreased reactivity to touch at 50 to 100 mg/kg, ip measured upto 24 hrs by Irwin test; type: organism-based; conditions: in vivo, dose 50-100 mg/kg; method in brief: as §1
[12] = Toxicity in Balb/c mouse assessed as decreased fear/startle at 50 to 100 mg/kg, ip measured upto 24 hrs by Irwin test; type: organism-based; conditions: in vivo, dose 50-100 mg/kg; method in brief: as §1
PANC-1 [13] = experiment: Induction of apoptosis in human PANC-1 cells assessed as early apoptotic cells at 2.82 uM incubated for 24 hrs by Annexin V-FITC/PI staining based flow cytometric analysis (reference value: 5.2%); type: functional; method in brief: as §2
PANC-1 [14] = experiment: Cytotoxicity against human PANC-1 cells assessed as inhibition of cell growth incubated for 72 hrs by MTT assay; type: functional, cell-based; conditions: PANC-1, 72 h
Method in brief: (§3)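 Cells seeded per well (HT-29 4500, PANC-1 4000, SK-MEL-28 3200, A375 1200, A549 2500, H2170 and BJ 10 000) and left 24 h. They were then exposed to increasing concentrations for 72 h and incubated 1 h with MTT 0.5 mg mL−1. Formazan was dissolved in DMSO and absorbance read at 550 nm. IC50 from three independent experiments. Final DMSO ≤0.5%.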

A549 = experiment: Cytotoxicity against human A549 cells assessed as inhibition of cell growth incubated for 72 hrs by MTT assay; type: functional, cell-based; conditions: A549, 72 h; method in brief: as §3
PANC-1 [15] = experiment: Synergistic cytotoxicity against human PANC-1 cells assessed as combination index at 0.24 uM incubated for 72 hrs in the presence of 12 uM gemcitabine by MTT assay; type: functional
PANC-1 [16] = experiment: Induction of apoptosis in human PANC-1 cells assessed as necrotic cells at 1.88 uM incubated for 24 hrs by Annexin V-FITC/PI staining based flow cytometric analysis (reference value: 3.9%); type: functional; method in brief: as §2
[17] = Toxicity in Balb/c mouse assessed as decrease of abdominal muscle tone at 50 to 100 mg/kg, ip measured upto 24 hrs by Irwin test; type: organism-based; conditions: in vivo, dose 50-100 mg/kg; method in brief: as §1
PANC-1 [18] = experiment: Synergistic cytotoxicity against human PANC-1 cells assessed as combination index at 0.47 uM incubated for 72 hrs in the presence of 23.5 uM gemcitabine by MTT assay; type: functional
PANC-1 [19] = experiment: Synergistic cytotoxicity against human PANC-1 cells assessed as combination index at 0.94 uM incubated for 72 hrs in the presence of 47 uM gemcitabine by MTT assay; type: functional
[20] = Toxicity in Balb/c mouse assessed as occasional writhing at 0.01 to 10 mg/kg, ip measured upto 24 hrs by Irwin test; type: organism-based; conditions: in vivo, dose 0.01-10 mg/kg; method in brief: as §1

Structure (SMILES): CCOC(=O)[C@]12CCC(C)(C)C[C@H]1C1=CC[C@@H]3[C@@]4(C)C(C=O)=C[C@@](C)(CO)[C@@H]4CC[C@@]3(C)[C@]1(C)CC2
- Activity [1]: Non-Toxic
- CI (PANC-1 [2]): 0.79
- viability (PANC-1 [3]): 91.7%
- Activity (PANC-1 [4]): 2.6%
- Activity [5]: Toxic
- Activity [6]: Toxic
- Activity [7]: Toxic
- Activity (PANC-1 [8]): 5.7%
- Activity (PANC-1 [9]): 4.9%
- Activity [10]: Toxic
- Activity [11]: Toxic
- Activity [12]: Toxic
- Activity (PANC-1 [13]): 9.9%
- IC50 (PANC-1 [14]): 470 nM
- IC50 (A549): 830 nM
- CI (PANC-1 [15]): 0.75
- Activity (PANC-1 [16]): 3.1%
- Activity [17]: Toxic
- CI (PANC-1 [18]): 0.98
- CI (PANC-1 [19]): 0.86
- Activity [20]: Non-Toxic
